Test results taken from ChEMBL document CHEMBL4706598 (Eur J Med Chem, 2020).
Blank lines part the entries; values can stand above or below the compound they belong to. The source made the active and inactive calls. The calls are words filed in the database; no cut-off is given here.

Assays:
[1] = molecular target: Dipeptidyl peptidase 8 (Homo sapiens, UniProt Q6V1X1); test: Inhibition of DPP8 (unknown origin)
[2] = tested on: HepG2; test: Cytotoxicity against human HepG2 cells assessed as reduction in cell viability at 1 to 100 uM measured after 48 hrs by MTT assay; assay type: cell-based; details: hepg2, 48 h, dose 1-100 µM
Summary of the method: (§1)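 HepG2 cells were exposed to compound at a range of concentrations for 48 h. Viability was measured by MTT assay. Mean ± SD, n = 3.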

[3] = molecular target: Dipeptidyl peptidase 9 (Homo sapiens, UniProt Q86TI2); test: Inhibition of DPP9 (unknown origin)
[4] = tested on: Mus musculus; test: Anti-Hyperglycemic activity in high fat diet-fed/streptozotocin-induced type 2 diabetic mellitus C57BL/6 mouse model assessed as blood glucose level at 10 mg/kg, ip administered 30 mins prior to glucose challenge and measured after 2 hrs by IPGTT (reference value: 12.3 to 15.3 mM); assay type: functional; details: time 150 min, 2.5 h
Summary of the method: (§2)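 Male C57BL/6 mice made type 2 diabetic by high-fat diet plus streptozotocin. Each received a single intraperitoneal dose (1, 5 or 10 mg/kg) 30 min before an intraperitoneal glucose challenge. Blood glucose was read at 0, 0.5, 1, 1.5 and 2 h. Results are mean ± SD, n = 4.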

[5] = tested on: Mus musculus; test: Anti-Hyperglycemic activity in high fat diet-fed/streptozotocin-induced type 2 diabetic mellitus C57BL/6 mouse model assessed as reduction in AUC(0 to 120 mins) of blood glucose level at 1 mg/kg, ip administered 30 mins prior to glucose challenge and measured after 120 mins by IGTT; assay type: functional; details: C57BL/6, ip, 2.5 h, time 150 min
Summary of the method: (§3)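 Glucose tolerance tests (intraperitoneal or oral) in HFD/STZ type 2 diabetic male C57BL/6 mice. Glucose AUC was calculated over 0–120 min. Percent reduction came from AUC normalised to saline-challenged controls. Mean ± SD, n = 4. Statistics: one-way ANOVA with LSD post-test.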

[6] = tested on: Mus musculus; test: Anti-Hyperglycemic activity in high fat diet-fed/streptozotocin-induced type 2 diabetic mellitus C57BL/6 mouse model assessed as blood glucose level at 10 mg/kg, ip administered 30 mins prior to glucose challenge and measured after 1 hrs by IPGTT (reference value: 12.3 to 15.3 mM); assay type: functional; details: time 90 min, 1.5 h; summary of the method: as §2
[7] = tested on: Mus musculus; test: Anti-Hyperglycemic activity in high fat diet-fed/streptozotocin-induced type 2 diabetic mellitus C57BL/6 mouse model assessed as blood glucose level at 10 mg/kg, po administered 30 mins prior to glucose challenge and measured after 30 mins by OGTT (reference value: 15.8 +/-4.5 mM); assay type: functional; details: time 60 min, 1 h
[8] = tested on: Mus musculus; test: Anti-Hyperglycemic activity in high fat diet-fed/streptozotocin-induced type 2 diabetic mellitus C57BL/6 mouse model assessed as blood glucose level at 10 mg/kg, po administered 30 mins prior to glucose challenge and measured after 90 mins by OGTT (reference value: 15.8 +/-4.5 mM); assay type: functional; details: time 120 min, 2 h
[9] = tested on: Mus musculus; test: Anti-Hyperglycemic activity in high fat diet-fed/streptozotocin-induced type 2 diabetic mellitus C57BL/6 mouse model assessed as reduction in AUC(0 to 120 mins) of blood glucose level at 5 mg/kg, ip administered 30 mins prior to glucose challenge and measured after 120 mins by IGTT; assay type: functional; details: C57BL/6, ip, 2.5 h, time 150 min; summary of the method: as §3
[10] = tested on: Mus musculus; test: Anti-Hyperglycemic activity in high fat diet-fed/streptozotocin-induced type 2 diabetic mellitus C57BL/6 mouse model assessed as blood glucose level at 10 mg/kg, po administered 30 mins prior to glucose challenge and measured after 60 mins by OGTT (reference value: 15.8 +/-4.5 mM); assay type: functional; details: time 90 min, 1.5 h
[11] = tested on: Mus musculus; test: Anti-Hyperglycemic activity in high fat diet-fed/streptozotocin-induced type 2 diabetic mellitus C57BL/6 mouse model assessed as blood glucose level at 10 mg/kg, ip administered 30 mins prior to glucose challenge and measured after 0.5 hrs by IPGTT (reference value: 12.3 to 15.3 mM); assay type: functional; details: time 60 min, 1 h; summary of the method: as §2
[12] = tested on: Mus musculus; test: Anti-Hyperglycemic activity in high fat diet-fed/streptozotocin-induced type 2 diabetic mellitus C57BL/6 mouse model assessed as reduction in blood glucose level at 10 mg/kg/day for 14 days and measured on day 5; assay type: functional, organism-based; details: time 5.0 day
Summary of the method: (§4)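 HFD/STZ-induced type 2 diabetic male C57BL/6 mice were dosed at 10 mg/kg/day for 14 days. Plasma glucose was tracked over the treatment period and compared with diabetic controls. Mean ± SD of 4 mice. Statistics: one-way ANOVA with LSD post-test.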

[13] = tested on: Mus musculus; test: Anti-Hyperglycemic activity in high fat diet-fed/streptozotocin-induced type 2 diabetic mellitus C57BL/6 mouse model assessed as blood glucose level at 1 mg/kg, ip administered 30 mins prior to glucose challenge and measured after 0.5 hrs by IPGTT (reference value: 12.7 +/- 0.7 mM); assay type: functional; details: time 60 min; summary of the method: as §2
[14] = tested on: Mus musculus; test: Anti-Hyperglycemic activity in high fat diet-fed/streptozotocin-induced type 2 diabetic mellitus C57BL/6 mouse model assessed as reduction in blood glucose level at 10 mg/kg/day for 14 days and measured on day 14; assay type: functional; details: C57BL/6, 336 h, time 14 day; summary of the method: as §4
[15] = tested on: Mus musculus; test: Anti-Hyperglycemic activity in high fat diet-fed/streptozotocin-induced type 2 diabetic mellitus C57BL/6 mouse model assessed as blood glucose level at 5 mg/kg, ip administered 30 mins prior to glucose challenge and measured after 1.5 hrs by IPGTT (reference value: 13.4 +/- 1.1 mM); assay type: functional; details: time 120 min, 2 h; summary of the method: as §2
[16] = tested on: Mus musculus; test: Anti-Hyperglycemic activity in high fat diet-fed/streptozotocin-induced type 2 diabetic mellitus C57BL/6 mouse model assessed as blood glucose level at 5 mg/kg, ip administered 30 mins prior to glucose challenge and measured after 0.5 hrs by IPGTT (reference value: 13.4 +/- 1.1 mM); assay type: functional; details: time 60 min, 1 h; summary of the method: as §2
[17] = tested on: Mus musculus; test: Anti-Hyperglycemic activity in high fat diet-fed/streptozotocin-induced type 2 diabetic mellitus C57BL/6 mouse model assessed as reduction in AUC(0 to 120 mins) of blood glucose level at 10 mg/kg, ip administered 30 mins prior to glucose challenge and measured after 120 mins by IGTT; assay type: functional; details: C57BL/6, ip, 2.5 h, time 150 min; summary of the method: as §3
[18] = Cytotoxicity against human HepG2 cells assessed as cell viability at 100 uM measured after 48 hrs by MTT assay; assay type: cell-based; details: read-out: Activity; summary of the method: as §1
[19] = tested on: Mus musculus; test: Anti-Hyperglycemic activity in high fat diet-fed/streptozotocin-induced type 2 diabetic mellitus C57BL/6 mouse model assessed as reduction in AUC(0 to 120 mins) of blood glucose level at 10 mg/kg, po administered 30 mins prior to glucose challenge and measured after 120 mins by OGTT; assay type: functional; details: C57BL/6, po, 2.5 h, time 150 min; summary of the method: as §3
[20] = tested on: Mus musculus; test: Anti-Hyperglycemic activity in high fat diet-fed/streptozotocin-induced type 2 diabetic mellitus C57BL/6 mouse model assessed as blood glucose level at 5 mg/kg, ip administered 30 mins prior to glucose challenge and measured after 2 hrs by IPGTT (reference value: 13.4 +/- 1.1 mM); assay type: functional; details: time 150 min, 2.5 h; summary of the method: as §2
[21] = tested on: Mus musculus; test: Anti-Hyperglycemic activity in high fat diet-fed/streptozotocin-induced type 2 diabetic mellitus C57BL/6 mouse model assessed as blood glucose level at 5 mg/kg, ip administered 30 mins prior to glucose challenge and measured after 1 hr by IPGTT (reference value: 13.4 +/- 1.1 mM); assay type: functional; details: time 90 min, 1.5 h; summary of the method: as §2
[22] = tested on: Mus musculus; test: Anti-Hyperglycemic activity in high fat diet-fed/streptozotocin-induced type 2 diabetic mellitus C57BL/6 mouse model assessed as blood glucose level at 1 mg/kg, ip administered 30 mins prior to glucose challenge and measured after 1 hr by IPGTT (reference value: 12.7 +/- 0.7 mM); assay type: functional; details: time 90 min, 1.5 h; summary of the method: as §2
[23] = tested on: Mus musculus; test: Anti-Hyperglycemic activity in high fat diet-fed/streptozotocin-induced type 2 diabetic mellitus C57BL/6 mouse model assessed as blood glucose level at 10 mg/kg, ip administered 30 mins prior to glucose challenge and measured after 1.5 hrs by IPGTT (reference value: 12.3 to 15.3 mM); assay type: functional; details: time 120 min, 2 h; summary of the method: as §2
[24] = tested on: Mus musculus; test: Anti-Hyperglycemic activity in high fat diet-fed/streptozotocin-induced type 2 diabetic mellitus C57BL/6 mouse model assessed as blood glucose level at 1 mg/kg, ip administered 30 mins prior to glucose challenge and measured after 1.5 hrs by IPGTT (reference value: 12.7 +/- 0.7 mM); assay type: functional; details: time 120 min, 2 h; summary of the method: as §2
[25] = tested on: Mus musculus; test: Anti-Hyperglycemic activity in high fat diet-fed/streptozotocin-induced type 2 diabetic mellitus C57BL/6 mouse model assessed as blood glucose level at 10 mg/kg, po administered 30 mins prior to glucose challenge and measured after 120 mins by OGTT (reference value: 15.8 +/-4.5 mM); assay type: functional; details: time 150 min, 2.5 h
[26] = tested on: Mus musculus; test: Anti-Hyperglycemic activity in high fat diet-fed/streptozotocin-induced type 2 diabetic mellitus C57BL/6 mouse model assessed as blood glucose level at 1 mg/kg, ip administered 30 mins prior to glucose challenge and measured after 2 hrs by IPGTT (reference value: 12.7 +/- 0.7 mM); assay type: functional; details: time 150 min, 2.5 h; summary of the method: as §2
[27] = molecular target: Dipeptidyl peptidase 4 (Homo sapiens, UniProt P27487); test: Inhibition of DPP4 in human Caco-2 cells using AP-AFC as substrate preincubated with enzyme for 10 mins followed by substrate addition and measured after 10 mins by fluorescence based analysis; assay type: cell-based
Dipeptidyl peptidase 4, sequence (P27487 whole entry): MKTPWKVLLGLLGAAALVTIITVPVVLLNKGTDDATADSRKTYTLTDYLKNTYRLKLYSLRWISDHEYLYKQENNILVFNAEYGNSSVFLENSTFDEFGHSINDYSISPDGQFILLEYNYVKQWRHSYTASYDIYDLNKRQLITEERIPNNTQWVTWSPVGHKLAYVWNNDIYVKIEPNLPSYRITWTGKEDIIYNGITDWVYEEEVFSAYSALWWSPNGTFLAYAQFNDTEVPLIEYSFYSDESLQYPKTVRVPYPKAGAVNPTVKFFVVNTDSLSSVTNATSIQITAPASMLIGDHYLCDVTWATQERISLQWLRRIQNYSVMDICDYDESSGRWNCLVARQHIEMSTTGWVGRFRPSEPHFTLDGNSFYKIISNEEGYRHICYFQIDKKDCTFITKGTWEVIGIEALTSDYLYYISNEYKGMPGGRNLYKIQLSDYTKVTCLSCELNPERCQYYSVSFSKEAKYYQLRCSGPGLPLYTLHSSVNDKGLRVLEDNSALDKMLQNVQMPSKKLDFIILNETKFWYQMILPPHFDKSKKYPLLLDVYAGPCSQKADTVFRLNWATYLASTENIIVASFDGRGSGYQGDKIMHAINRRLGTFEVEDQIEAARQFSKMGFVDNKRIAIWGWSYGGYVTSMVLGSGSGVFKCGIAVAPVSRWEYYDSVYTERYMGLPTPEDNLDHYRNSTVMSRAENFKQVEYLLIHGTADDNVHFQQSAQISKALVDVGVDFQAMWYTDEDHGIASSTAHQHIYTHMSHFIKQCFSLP

Dipeptidyl peptidase 8, sequence (Q6V1X1 whole entry): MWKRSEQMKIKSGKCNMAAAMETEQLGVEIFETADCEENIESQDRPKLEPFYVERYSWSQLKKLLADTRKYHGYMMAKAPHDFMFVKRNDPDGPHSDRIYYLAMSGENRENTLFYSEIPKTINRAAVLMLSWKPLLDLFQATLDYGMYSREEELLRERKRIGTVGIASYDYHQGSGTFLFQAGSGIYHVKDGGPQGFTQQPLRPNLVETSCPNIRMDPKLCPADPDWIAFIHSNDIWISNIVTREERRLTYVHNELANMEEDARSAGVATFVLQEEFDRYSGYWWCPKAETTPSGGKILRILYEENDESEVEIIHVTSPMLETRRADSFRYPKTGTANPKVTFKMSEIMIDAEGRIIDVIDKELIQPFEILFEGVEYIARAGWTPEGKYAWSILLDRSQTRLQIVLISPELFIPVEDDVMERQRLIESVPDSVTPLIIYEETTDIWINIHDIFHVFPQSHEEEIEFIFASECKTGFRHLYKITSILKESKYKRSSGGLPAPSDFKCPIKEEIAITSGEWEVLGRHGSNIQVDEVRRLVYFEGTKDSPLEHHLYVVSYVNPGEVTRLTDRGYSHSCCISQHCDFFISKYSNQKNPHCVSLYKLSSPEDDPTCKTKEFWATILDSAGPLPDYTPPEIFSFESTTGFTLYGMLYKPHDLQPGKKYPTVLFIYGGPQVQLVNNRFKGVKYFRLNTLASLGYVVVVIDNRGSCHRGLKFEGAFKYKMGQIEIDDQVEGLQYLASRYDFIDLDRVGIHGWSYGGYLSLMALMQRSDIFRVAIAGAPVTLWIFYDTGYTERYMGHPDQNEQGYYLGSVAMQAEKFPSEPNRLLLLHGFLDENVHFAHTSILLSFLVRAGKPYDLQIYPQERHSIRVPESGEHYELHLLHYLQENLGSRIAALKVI
Dipeptidyl peptidase 9, sequence (Q86TI2 whole entry): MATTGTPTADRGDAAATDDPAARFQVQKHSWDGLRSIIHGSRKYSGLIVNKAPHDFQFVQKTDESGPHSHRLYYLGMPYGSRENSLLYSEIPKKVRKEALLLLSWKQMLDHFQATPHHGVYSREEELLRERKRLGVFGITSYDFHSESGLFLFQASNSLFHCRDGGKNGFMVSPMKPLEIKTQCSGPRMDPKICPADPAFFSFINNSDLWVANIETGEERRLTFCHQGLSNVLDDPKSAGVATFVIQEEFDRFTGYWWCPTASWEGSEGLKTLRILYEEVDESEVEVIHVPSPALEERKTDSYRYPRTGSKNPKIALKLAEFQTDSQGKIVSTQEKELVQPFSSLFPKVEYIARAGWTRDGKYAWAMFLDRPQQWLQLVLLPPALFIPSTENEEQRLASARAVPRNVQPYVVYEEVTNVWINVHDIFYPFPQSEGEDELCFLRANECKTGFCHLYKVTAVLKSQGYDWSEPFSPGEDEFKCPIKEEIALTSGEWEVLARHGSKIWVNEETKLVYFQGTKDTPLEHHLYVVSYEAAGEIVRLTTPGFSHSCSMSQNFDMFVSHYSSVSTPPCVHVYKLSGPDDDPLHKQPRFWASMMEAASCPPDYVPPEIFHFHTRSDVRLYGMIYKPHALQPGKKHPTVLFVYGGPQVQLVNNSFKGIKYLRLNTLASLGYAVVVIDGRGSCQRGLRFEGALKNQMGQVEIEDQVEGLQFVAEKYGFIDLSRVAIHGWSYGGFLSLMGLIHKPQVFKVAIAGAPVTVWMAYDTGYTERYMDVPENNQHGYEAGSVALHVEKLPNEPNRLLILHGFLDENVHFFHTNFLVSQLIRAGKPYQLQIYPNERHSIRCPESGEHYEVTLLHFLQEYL

- IC50 [1]: > 100 µM
- IC50 [3]: > 100 µM
Structure (SMILES): Clc1ccc(Nc2cc(N3CCNCC3)nc3ccnn23)c(Cl)c1
- Activity [2]: Toxic

- IC50 [1]: > 50 µM
- IC50 [3]: > 50 µM
Structure (SMILES): Fc1ccc(CNc2cc(N3CCNCC3)nc3ccnn23)c(F)c1
- Activity [4]: 10.9 mM
- inhibition in vivo at 1 mg/kg [5]: 26%
- Activity [6]: 14.4 mM
- Activity [7]: 26.7 mM
- Activity [8]: 18.5 mM
- inhibition in vivo at 5 mg/kg [9]: 28%
- Activity [10]: 19.1 mM
- Activity [11]: 16.2 mM
- Activity [12]: inactive
- Activity [13]: 25.7 mM
- inhibition in vivo at 10 mg/kg/day [14]: 46%
- Activity [15]: 17.4 mM
- Activity [16]: 23.4 mM
- inhibition in vivo at 10 mg/kg [17]: 47%
- viability at 48 h, 100 µM [18]: 90%
- inhibition in vivo at 10 mg/kg [19]: 22%
- Activity [20]: 15.1 mM
- Activity [2]: Non-Toxic
- Activity [21]: 18.5 mM
- Activity [22]: 18.6 mM
- Activity [23]: 13 mM
- Activity [24]: 17.9 mM
- Activity [25]: 15.6 mM
- Activity [26]: 14.8 mM

- IC50 [1]: > 100 µM
- IC50 [3]: > 100 µM
Structure (SMILES): Cc1ccnc(Nc2cc(N3CCC[C@@H](N)C3)nc3ccnn23)c1

- IC50 [1]: > 100 µM
- IC50 [3]: > 100 µM
Structure (SMILES): Cc1ccc(Nc2cc(N3CCC[C@@H](N)C3)nc3ccnn23)c(N)c1

- IC50 [27]: > 100 µM
Structure (SMILES): c1cc2nc(N3CCOCC3)cc(Nc3cc[nH]n3)n2n1

- IC50 [1]: > 100 µM
- IC50 [3]: > 100 µM
Structure (SMILES): N[C@@H]1CCCN(c2cc(NCc3ccccc3)n3nccc3n2)C1
- Activity [2]: Toxic

- IC50 [1]: > 100 µM
- IC50 [3]: > 100 µM
Structure (SMILES): Cc1ccc(Nc2cc(N3CCNCC3)nc3ccnn23)c(C)c1

- IC50 [1]: > 100 µM
- IC50 [3]: > 100 µM
Structure (SMILES): N[C@@H]1CCCN(c2cc(NCc3ccc(Cl)cc3Cl)n3nccc3n2)C1

- IC50 [1]: > 100 µM
- IC50 [3]: > 100 µM
Structure (SMILES): Cc1ccnc(Nc2cc(N3CCNCC3)nc3ccnn23)c1

- IC50 [27]: > 100 µM
Structure (SMILES): CC(C)(C)Nc1cc(NC(C)(C)C)n2nccc2n1
